Compounds with a hit are over-represented: about 4.9% of the library has one in this group of screens.
CHT block = inhibitors of human choline transporter CHT. Q9GZV3. CHT-expressing cells, membrane potential dye, choline response; stronger effect = lower value. B-score at 10 µM. 310,000 tested, 0.86% active. AID 488975;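 active = B-score over 3 SD under the library average, and starting fluorescence ratio not unusually high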;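 also: choline stimulus applied at its EC90 after an EC20 pre-addition; B-score computed on integrated fluorescence ratio after choline addition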
Target sequence (Q9GZV3 whole entry, looked up): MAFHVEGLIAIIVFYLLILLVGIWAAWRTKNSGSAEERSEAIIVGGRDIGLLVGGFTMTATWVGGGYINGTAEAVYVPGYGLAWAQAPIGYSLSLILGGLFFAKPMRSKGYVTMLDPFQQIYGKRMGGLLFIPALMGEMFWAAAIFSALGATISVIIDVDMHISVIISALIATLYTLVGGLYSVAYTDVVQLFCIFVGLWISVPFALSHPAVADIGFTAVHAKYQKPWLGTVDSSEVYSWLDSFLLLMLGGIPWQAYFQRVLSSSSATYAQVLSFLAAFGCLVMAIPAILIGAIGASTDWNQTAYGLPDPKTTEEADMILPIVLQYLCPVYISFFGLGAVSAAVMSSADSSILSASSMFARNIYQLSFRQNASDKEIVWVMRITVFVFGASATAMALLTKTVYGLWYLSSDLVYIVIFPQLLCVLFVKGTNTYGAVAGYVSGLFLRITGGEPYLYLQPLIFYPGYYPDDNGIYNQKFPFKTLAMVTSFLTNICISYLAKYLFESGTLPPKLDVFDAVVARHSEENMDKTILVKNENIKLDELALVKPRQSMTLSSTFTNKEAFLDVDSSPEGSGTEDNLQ
CHT allo act = allosterically activates the human high affinity choline transporter. 310,000 tested, 0.49% active. B-score at 10 µM. CHT-expressing cells, membrane potential dye, choline EC20; stronger effect = higher value; LV-AA mutant CHT in HEK293 cells;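 active = initial fluorescence not abnormally high and integrated response B-score, plate-corrected, over 3 SD above library mean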
Hep lipid drop = hepatic lipid droplet formation modulation | 240,000 tested, 0.4% active | inhibition, % at 6.5 µM | AML12 mouse hepatocytes, oleate lipid droplets, BODIPY imaging | AID 1656;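 active = lipid droplet intensity inhibited by at least 50%, with more than 500 cells counted; inconclusive = wells with under 300 cells, treated as cytotoxic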
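System: AML12 hepatocytes (mouse). Probe or stimulus: oleic acid at 100 µM to induce lipid droplet formation. Times: overnight treatment with compound plus oleate. Detection: Image-based BODIPY and DAPI two-channel analysis. Evaluation: percent inhibition of filter-corrected integrated lipid droplet intensity per well.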
HSF-1 act = increases HSF-1 driven luciferase reporter signal; AID 504408; NIH3T3-HGL HSF-1 luciferase reporter, MG132, 8 h; 100% = twice DMSO control signal; 300,000 tested, 1.7% active; activation, % at 9 µM;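 active = mean replicate activation of at least 50% with a set share of replicates each reaching 50%; inconclusive = only one of those two conditions met; inactive = mean below 50% and too few replicates reaching it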
HSF1 inhib = HSF1 inhibition | NIH3T3-HGL HSE-luciferase, MG132-induced, luminescence 8 h; stronger effect = lower value | activity change, negative = inhibition, % at 7.5 µM (by protocol) | 300,000 tested, 0.77% active;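 active = more than half of replicate wells show activity change below -50%, luminescence cut by over half; inconclusive = some wells, but at most half, below -50%; inactive = no replicate well below -50%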;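 also: luciferase reports HSF-1 transcriptional activity via heat shock element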
PHOSPHO1 inh = blocks human PHOSPHO1 phosphatase activity; inhibition, % at 13.3 µM; Q8TCT1; 290,000 tested, 1.1% active; recombinant PHOSPHO1, absorbance phosphatase assay; in the data active = inhibition above about 60%
Of the large screens only hits and unclear results are named; the others gave an inactive call.

O=C(N/N=C/c1cccnc1)c1cccs1	none
CC(C)Cn1c(SCC(=O)N2CCN(S(=O)(=O)c3ccccc3)CC2)nc2ccccc21	none (no result: Hep lipid drop)
COc1c(N2CCN(C(=S)NC3CC4CCC3C4)C(C)C2)c(F)cc2c(=O)c(C(=O)O)cn(C3CC3)c12 (configuration not stated)	HSF1 inhib -55
CCOc1ccc2nc(NC(=O)Cc3cccs3)sc2c1	none
O=C(c1cccc([N+](=O)[O-])c1)N1CCc2ccccc21	HSF1 inhib -68
Cc1sc2ncnc(NCC3CCCO3)c2c1C (configuration not stated)	PHOSPHO1 inh 60 (no result: Hep lipid drop)
Cc1ccc(NC(=O)c2ccc(Cn3cc(Br)cn3)o2)cc1	HSF-1 act 226
Cc1ccc(S(=O)(=O)/C(=C/Cl)NC(=O)c2ccccc2)cc1	HSF-1 act 91
COc1ccc(NS(=O)(=O)c2ccc(N3CCOCC3)c(NC(=O)c3ccc(OC)cc3)c2)cc1	none
O=C(O)CCc1ccc(-c2ccc(Br)cc2)n1Cc1ccco1	HSF-1 act 116
CC(C)N(C(C)C)S(=O)(=O)c1ccc(N2CCc3ccccc3C2)nc1	HSF-1 act 130
O=C(c1cccc(-c2ccco2)c1)N1CCCC(N2CCN(c3ccc(F)cc3)CC2)C1 (configuration not stated)	none
CCC(C)NC(=O)c1cc2c(=O)n3ccccc3nc2s1 (configuration not stated)	PHOSPHO1 inh 60.6
Cn1cccc1/C=C1\SC(=S)N(NC(=O)c2ccccc2O)C1=O	none
NNc1nc(-c2ccccc2)cc(-c2ccc(Br)cc2)n1	none
C=CCNC(=S)N/N=C/c1ccc(-c2ccc(Br)cc2)o1	HSF-1 act 78
CCCCCCN(C(=O)CCCCCN1C(=O)NC(c2ccccc2)C(C(=O)OCc2ccccc2)=C1C)C(C(=O)NCCCC)c1ccc(OCC(=O)OC)c(C(=O)OC)c1 (configuration not stated)	Hep lipid drop 52 (no result: CHT block, CHT allo act, HSF-1 act, HSF1 inhib)
O=C1CCCc2nc(NCc3ccco3)ncc21	none (no result: Hep lipid drop)
CSc1nc2nccc(/C=C\c3ccccc3)n2n1	HSF-1 act 56 (no result: Hep lipid drop)
O=C1c2cccc3cc([N+](=O)[O-])cc(c23)C(=O)N1CCN1CCCC1	Hep lipid drop inconclusive, HSF-1 act 61 (no result: CHT block, CHT allo act)
CNC(=O)Cn1nc(C)c2ccccc2c1=O	HSF1 inhib -78 (no result: Hep lipid drop)
COc1ccc(OC)c(C(c2nnnn2CC2CCCO2)N2CCN(C)CC2)c1 (configuration not stated)	none
Cc1ccc(S(=O)(=O)NCC(=O)OCc2nnc(-c3ccccc3)o2)cc1	Hep lipid drop inconclusive, PHOSPHO1 inh 65
COc1ccc(CN(C)CCc2ccccn2)cc1OC	none
COc1ccc(NC(C)=O)cc1NC(=O)CN1CCN(CC(=O)Nc2ccc(Cl)cc2)CC1	none (no result: Hep lipid drop, HSF-1 act, HSF1 inhib)
COc1ccc2c(c1)oc(=O)c1c3ccccc3[nH]c21	HSF-1 act 71 (no result: CHT block, CHT allo act)
Cc1ccccc1CN1CCc2cc([N+](=O)[O-])ccc21	none
O=c1[nH]c2ccccc2nc1NCCN1CCOCC1	none
O=C(NN=C1CCCCCCCCCCC1)c1ccccc1F	HSF1 inhib -55
O=S(=O)(NCc1cccnc1)c1ccc(Br)c2ccccc12	none
O=C(O)c1ccc(COc2ccccc2C=C2C(=O)c3ccccc3C2=O)cc1	none
CCCCN=Cc1c(C)[nH]n(-c2ccccc2)c1=S	PHOSPHO1 inh 68.5
CN(C)c1nc(NC(C)(C)C)nc(SCC(=O)Nc2ccccc2)n1	HSF-1 act 66
O=C(CSc1nccn(-c2ccc(Br)cc2)c1=O)NCc1ccccc1	none (no result: Hep lipid drop, PHOSPHO1 inh)
Cc1ccc(OCC(=O)Nc2ccc([N+](=O)[O-])cc2)cc1	none
CCOc1ccc(CNS(=O)(=O)c2cc(CN3C(=O)c4cccnc4C3=O)ccc2OC)cc1	none
CCCc1nnc(SCC(=O)N2CCCC(C)C2)n1CCOC (configuration not stated)	none
COc1ccc(CC(=O)O/N=C(\N)c2ccccc2)cc1OC	none (no result: Hep lipid drop)
CNC(=O)c1ccc(S(=O)(=O)c2ccc(Cl)cc2)c(NC(C)=O)c1	none
COc1ccccc1/C=N/NC(=O)c1ccc(NC(=O)c2cccc([N+](=O)[O-])c2)cc1	none
Cc1ccc(S(=O)(=O)N(C)C)cc1NC(=O)C(C)OC(=O)c1ccc2c(c1)OCCO2 (configuration not stated)	none

Assay outcomes from PubChem BioAssay.
